Reference: the RNAGym collection of RNA variant scans (doi:10.1002/anie.201605470)

B1: Osa-1-4 twister ribozyme (parent)
chain: CCGCCUAACACUGCCAAUGCCGGUCCCAAGCCCGGAUAAAAGUGGAGGGGGCGG

Variants of: B1
Experiment: self-cleavage, relative activity (ratio to wild type); higher = more cleavage; co-transcriptional
Outline: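 The 48 positions downstream of the cleavage site in a 54-nucleotide Oryza sativa twister ribozyme template were synthesised at 97 % wild-type base and 1 % of each other base. The template was transcribed in vitro at 37 °C for 2 h, with self-cleavage allowed during transcription. Reads with or without upstream sequence after deep sequencing marked cleavage status, and relative activity is fraction cleaved normalised to wild type.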
Variant C20U G49A has a self-cleavage of 0.16.
C20U G49C showed a self-cleavage of 0.11.
With C20G C21G the self-cleavage was 0.24.
C20G C21U showed a self-cleavage of 0.29.
C20G C21A gave a self-cleavage of 0.46.
With C20G G49A the self-cleavage was 0.05.
C20G G49U gave a self-cleavage of 0.04.
C20G G49C showed a self-cleavage of 0.03.
Work on C21A G34C yielded a self-cleavage of 0.92.
In the case of C21A G34U, the self-cleavage is reported as 1.05.
Work on C21A G34A yielded a self-cleavage of 0.91.
C20G C33G gave a self-cleavage of 0.05.
C20G C33U gave a self-cleavage of 0.05.
For C20G C33A, the self-cleavage was 0.04.
C20U G44U showed a self-cleavage of 0.87.
Variant C20U G44C has a self-cleavage of 0.88.
In the case of C20U G44A, the self-cleavage is reported as 0.87.
Work on C20U G53C yielded a self-cleavage of 0.09.
In the case of C20U G53U, the self-cleavage is reported as 0.38.
In the case of C20U G53A, the self-cleavage is reported as 0.75.
Work on C20A U37A yielded a self-cleavage of 0.83.
With C20A U37C the self-cleavage was 0.88.
In the case of C20A U37G, the self-cleavage is reported as 0.89.
For C20U G30A, the self-cleavage was 0.05.
With C20U G30U the self-cleavage was 0.04.
C20U G30C showed a self-cleavage of 0.06.
With C21G C33G the self-cleavage was 0.05.
C21G C33A gave a self-cleavage of 0.03.
In the case of C21G C33U, the self-cleavage is reported as 0.05.
C20G G54U showed a self-cleavage of 0.12.
C20G G54C showed a self-cleavage of 0.07.
In the case of C20G G54A, the self-cleavage is reported as 0.06.
C20G C25A gave a self-cleavage of 0.06.
Work on C20G C25U yielded a self-cleavage of 0.21.
With C20G C25G the self-cleavage was 0.06.
C20G G48U gave a self-cleavage of 0.03.
Variant C20G G48C has a self-cleavage of 0.04.
Variant C20G G48A has a self-cleavage of 0.03.
For C20G C26G, the self-cleavage was 0.1.
For C20G C26A, the self-cleavage was 0.03.
With C20G C26U the self-cleavage was 0.2.
With C21A G22A the self-cleavage was 0.11.
C21A G22C showed a self-cleavage of 0.07.
Work on C21A G22U yielded a self-cleavage of 0.1.
With C20G G13U the self-cleavage was 0.01.
C20G G13A gave a self-cleavage of 0.03.
In the case of C20G G13C, the self-cleavage is reported as 0.02.
Work on C21A C31U yielded a self-cleavage of 0.21.
With C21A C31A the self-cleavage was 0.04.
Variant C21A C31G has a self-cleavage of 0.07.
In the case of C20U G54U, the self-cleavage is reported as 0.85.
C20U G54A showed a self-cleavage of 0.75.
In the case of C20U G54C, the self-cleavage is reported as 0.84.
For C20U G23C, the self-cleavage was 0.05.
Variant C20U G23U has a self-cleavage of 0.13.
With C20U G23A the self-cleavage was 0.27.
Variant C21A G45A has a self-cleavage of 0.05.
Work on C21A G45C yielded a self-cleavage of 0.05.
With C21A G45U the self-cleavage was 0.05.
C20U U43C showed a self-cleavage of 0.49.
In the case of C20U U43A, the self-cleavage is reported as 0.84.
For C20U U43G, the self-cleavage was 0.68.
In the case of C20G C31U, the self-cleavage is reported as 0.07.
Variant C20G C31A has a self-cleavage of 0.02.
C20G C31G showed a self-cleavage of 0.09.
With C21A G19U the self-cleavage was 0.07.
Work on C21A G19A yielded a self-cleavage of 0.4.
With C21A G19C the self-cleavage was 0.03.
For C20G G45U, the self-cleavage was 0.02.
C20G G45A gave a self-cleavage of 0.04.
For C20G G45C, the self-cleavage was 0.03.
C20G C9U gave a self-cleavage of 0.05.
With C20G C9A the self-cleavage was 0.05.
Work on C20G C9G yielded a self-cleavage of 0.1.
C20U C32U showed a self-cleavage of 0.15.
With C20U C32A the self-cleavage was 0.08.
For C20U C32G, the self-cleavage was 0.13.
In the case of C20G G51C, the self-cleavage is reported as 0.03.
Variant C20G G51U has a self-cleavage of 0.06.
Work on C20G G51A yielded a self-cleavage of 0.09.
With C21A G50C the self-cleavage was 0.24.
In the case of C21A G50U, the self-cleavage is reported as 0.52.
C21A G50A gave a self-cleavage of 0.85.
With C21G G30U the self-cleavage was 0.02.
C21G G30C showed a self-cleavage of 0.02.
C21G G30A showed a self-cleavage of 0.02.
C21G G13U showed a self-cleavage of 0.02.
In the case of C21G G13C, the self-cleavage is reported as 0.01.
C21G G13A gave a self-cleavage of 0.02.
In the case of C21G C9G, the self-cleavage is reported as 0.07.
Variant C21G C9U has a self-cleavage of 0.04.
Work on C21G C9A yielded a self-cleavage of 0.04.
Variant C21G C27G has a self-cleavage of 0.03.
Variant C21G C27A has a self-cleavage of 0.04.
C21G C27U showed a self-cleavage of 0.02.
Variant C20G U24A has a self-cleavage of 0.07.
Work on C20G U24G yielded a self-cleavage of 0.05.
C20G U24C showed a self-cleavage of 0.11.
Work on C20G G50C yielded a self-cleavage of 0.06.
C20G G50U gave a self-cleavage of 0.09.
In the case of C20G G50A, the self-cleavage is reported as 0.23.
With C20U U18A the self-cleavage was 0.86.
C20U U18C gave a self-cleavage of 0.87.
C20U U18G gave a self-cleavage of 0.82.
For C20U G22C, the self-cleavage was 0.06.
Variant C20U G22A has a self-cleavage of 0.6.
Variant C20U G22U has a self-cleavage of 0.5.
In the case of C20G G53C, the self-cleavage is reported as 0.03.
In the case of C20G G53A, the self-cleavage is reported as 0.06.
Work on C20G G53U yielded a self-cleavage of 0.04.
C21A G44C gave a self-cleavage of 0.24.
C21A G44A showed a self-cleavage of 0.38.
Work on C21A G44U yielded a self-cleavage of 0.21.
For C21A C26A, the self-cleavage was 0.05.
C21A C26G showed a self-cleavage of 0.09.
C21A C26U gave a self-cleavage of 0.2.
C20G G22U gave a self-cleavage of 0.09.
With C20G G22A the self-cleavage was 0.08.
Work on C20G G22C yielded a self-cleavage of 0.05.
Variant C20U G51U has a self-cleavage of 0.63.
With C20U G51C the self-cleavage was 0.11.
In the case of C20U G51A, the self-cleavage is reported as 0.85.
Work on C20G C27U yielded a self-cleavage of 0.05.
For C20G C27A, the self-cleavage was 0.04.
With C20G C27G the self-cleavage was 0.05.
Work on C21A C25G yielded a self-cleavage of 0.07.
In the case of C21A C25A, the self-cleavage is reported as 0.08.
For C21A C25U, the self-cleavage was 0.16.
In the case of C20U C52A, the self-cleavage is reported as 0.9.
C20U C52G gave a self-cleavage of 0.89.
C20U C52U showed a self-cleavage of 0.96.
In the case of C21A G51C, the self-cleavage is reported as 0.07.
With C21A G51A the self-cleavage was 0.31.
C21A G51U showed a self-cleavage of 0.25.
C21A C27A gave a self-cleavage of 0.08.
Work on C21A C27G yielded a self-cleavage of 0.04.
Variant C21A C27U has a self-cleavage of 0.08.
With C20U G42C the self-cleavage was 0.22.
In the case of C20U G42A, the self-cleavage is reported as 0.62.
C20U G42U gave a self-cleavage of 0.1.
With C20G U12A the self-cleavage was 0.09.
In the case of C20G U12G, the self-cleavage is reported as 0.04.
In the case of C20G U12C, the self-cleavage is reported as 0.07.
For C21G C32G, the self-cleavage was 0.06.
For C21G C32U, the self-cleavage was 0.02.
With C21G C32A the self-cleavage was 0.03.
For C20A U43A, the self-cleavage was 0.77.
Variant C20A U43G has a self-cleavage of 0.71.
C20A U43C showed a self-cleavage of 0.58.
For C21A G30C, the self-cleavage was 0.04.
Work on C21A G30A yielded a self-cleavage of 0.03.
In the case of C21A G30U, the self-cleavage is reported as 0.04.
For C20U G19A, the self-cleavage was 0.9.
C20U G19C showed a self-cleavage of 0.18.
For C20U G19U, the self-cleavage was 0.65.
In the case of C20U C21U, the self-cleavage is reported as 1.05.
For C20U C21G, the self-cleavage was 0.26.
For C20U C21A, the self-cleavage was 0.87.
Work on C21A C9G yielded a self-cleavage of 0.11.
Work on C21A C9A yielded a self-cleavage of 0.07.
In the case of C21A C9U, the self-cleavage is reported as 0.1.
Work on C20U G47U yielded a self-cleavage of 0.29.
C20U G47C showed a self-cleavage of 0.15.
In the case of C20U G47A, the self-cleavage is reported as 0.28.
With C20G G30U the self-cleavage was 0.02.
With C20G G30A the self-cleavage was 0.03.
C20G G30C gave a self-cleavage of 0.03.
